The source made the active and inactive calls. The rule behind the calls is not given here.
How the values were obtained:
Format in all cases: cell-based
KBVIN [1] = assay: Inhibition of P-gp-mediated multidrug-resistance in human KBVIN cells assessed as fold decrease in vincristine IC50 for cytotoxic activity at 10 uM after 72 hrs by SRB assay relative to control
Summary of the method: (§1)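 KBvin cells were exposed to graded concentrations of anticancer drug (doxorubicin, paclitaxel or vincristine), alone or with 10 μM test compound, for 72 h. Growth was read by SRB assay. IC50 was found by log-linear interpolation. Reversal fold = IC50 (drug alone) / IC50 (drug + compound). Verapamil was the positive control. Each experiment was run at least three times.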

KBVIN [2] = assay: Inhibition of P-gp-mediated multidrug-resistance in human KBVIN cells assessed as doxorubicin-induced cytotoxicity at 10 uM after 72 hrs by SRB assay; summary of the method: as §1
KBVIN [3] = assay: Inhibition of P-gp-mediated multidrug-resistance in human KBVIN cells assessed as vincristine-induced cytotoxicity at 10 uM after 72 hrs by SRB assay; summary of the method: as §1
KBVIN [4] = assay: Inhibition of P-gp-mediated multidrug-resistance in human KBVIN cells assessed as fold decrease in doxorubicin IC50 for cytotoxic activity at 10 uM after 72 hrs by SRB assay relative to control; summary of the method: as §1
[5] = target: T1, ATP-dependent translocase ABCB1 (Homo sapiens, UniProt P08183); assay: Inhibition of P-gp over expressed in human multidrug-resistant KBVIN cells assessed as intracellular accumulation of doxorubicin at 10uM after 3 hrs by fluorescence microplate reader analysis relative to control
T1 sequence (P08183 whole entry): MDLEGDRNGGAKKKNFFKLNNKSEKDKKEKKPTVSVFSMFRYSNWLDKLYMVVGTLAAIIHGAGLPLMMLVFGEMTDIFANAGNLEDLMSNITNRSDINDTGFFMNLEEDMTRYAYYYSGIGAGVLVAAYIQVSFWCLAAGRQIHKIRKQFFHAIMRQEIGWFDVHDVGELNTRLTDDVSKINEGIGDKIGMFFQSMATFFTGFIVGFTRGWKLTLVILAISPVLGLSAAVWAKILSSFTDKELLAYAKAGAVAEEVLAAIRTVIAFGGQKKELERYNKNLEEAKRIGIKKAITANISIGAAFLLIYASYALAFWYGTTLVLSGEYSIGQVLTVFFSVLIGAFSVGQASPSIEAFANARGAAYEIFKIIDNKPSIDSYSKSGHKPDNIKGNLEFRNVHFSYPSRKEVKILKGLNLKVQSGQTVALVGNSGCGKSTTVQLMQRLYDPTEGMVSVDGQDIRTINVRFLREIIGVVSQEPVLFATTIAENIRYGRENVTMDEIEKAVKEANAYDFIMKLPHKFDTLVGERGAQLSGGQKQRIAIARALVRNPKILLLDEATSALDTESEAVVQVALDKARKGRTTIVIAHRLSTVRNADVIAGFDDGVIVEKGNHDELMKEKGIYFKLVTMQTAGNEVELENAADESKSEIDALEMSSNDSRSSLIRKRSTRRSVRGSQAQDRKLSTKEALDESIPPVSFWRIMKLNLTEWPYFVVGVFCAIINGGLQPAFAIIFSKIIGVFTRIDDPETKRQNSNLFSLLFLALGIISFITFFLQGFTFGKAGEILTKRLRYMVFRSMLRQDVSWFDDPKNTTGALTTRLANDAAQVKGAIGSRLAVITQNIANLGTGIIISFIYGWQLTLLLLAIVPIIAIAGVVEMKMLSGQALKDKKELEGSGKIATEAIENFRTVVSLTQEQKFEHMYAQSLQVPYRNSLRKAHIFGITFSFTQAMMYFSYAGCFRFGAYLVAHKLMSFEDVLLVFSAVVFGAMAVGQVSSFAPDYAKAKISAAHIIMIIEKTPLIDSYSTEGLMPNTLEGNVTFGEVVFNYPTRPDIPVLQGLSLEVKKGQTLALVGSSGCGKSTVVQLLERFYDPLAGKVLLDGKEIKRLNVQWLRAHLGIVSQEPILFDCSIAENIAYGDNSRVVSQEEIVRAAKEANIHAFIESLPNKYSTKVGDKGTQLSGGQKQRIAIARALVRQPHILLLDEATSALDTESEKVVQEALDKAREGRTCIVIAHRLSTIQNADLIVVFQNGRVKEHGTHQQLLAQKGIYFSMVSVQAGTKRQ
Summary of the method: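 KBvin cells at 5 × 10^3/well were pretreated with compound for 1 h, then given doxorubicin (10 μM final) for 3 h. Cells were washed with ice-cold PBS and lysed in 1% SDS/PBS. Verapamil or CsA served as positive control.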

KBVIN [6] = assay: Inhibition of P-gp-mediated multidrug-resistance in human KBVIN cells assessed as fold decrease in paclitaxel IC50 for cytotoxic activity at 10 uM after 72 hrs by SRB assay relative to control; summary of the method: as §1
KBVIN [7] = assay: Inhibition of P-gp-mediated multidrug-resistance in human KBVIN cells assessed as paclitaxel-induced cytotoxicity at 10 uM after 72 hrs by SRB assay; summary of the method: as §1
NIH3T3 [8] = assay: Inhibition of human P-gp-mediated multidrug-resistance in mouse NIH3T3 MDR cells assessed as potentiation of in vincristine-induced cytotoxic activity at 10 uM after 72 hrs by SRB assay; conditions: Mus musculus cells expressing human P-gp
[9] = (§2) Inhibition of P-gp-mediated multidrug-resistance in human KBVIN cells assessed as paclitaxel-induced cytotoxicity after 72 hrs by SRB assay
Summary of the method: (§3)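 KBvin cells were cultured with 100 nM paclitaxel plus a range of compound concentrations. Growth was read by SRB, and the EC50 of reversal was derived. Verapamil was the comparator.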

KBVIN [10] = assay: as §2; summary of the method: as §3
[11] = Antiproliferative activity against human multidrug-resistant KBVIN cells after 72 hrs by SRB assay; conditions: for IC50: Homo sapiens, KBVIN; for Activity: human, kbvin
Summary of the method: (§4)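 SRB assay. Cells at 3–5 × 10^3/well were exposed to a range of sample concentrations for 72 h. They were fixed in 50% TCA for 30 min, stained with 0.04% SRB for 30 min, and the dye was dissolved in 10 mM Tris base. Absorbance read at 515 nm. Medium was RPMI 1640 with 10% FBS at 37 °C, 5% CO2. KBvin cells were kept in 100 nM vincristine.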

KB = assay: Antiproliferative activity against human KB cells after 72 hrs by SRB assay; conditions: for IC50: Homo sapiens, KB; for Activity: human, kb; summary of the method: as §4
DU-145 = assay: Antiproliferative activity against human DU145 cells after 72 hrs by SRB assay; conditions: for IC50: Homo sapiens, DU-145, 72 h; for Activity: human, du-145, 72 h; summary of the method: as §4
[12] = target: T1, ATP-dependent translocase ABCB1; assay: Inhibition of P-gp over expressed in human multidrug-resistant KBVIN cells after 10 mins by calcein AM accumulation assay
Summary of the method: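 KBvin cells at 5 × 10^3/well were pretreated with samples for 1 h, then given calcein-AM (1 μM final) for 10 min. Cells were washed with ice-cold PBS and lysed in 1% SDS/PBS. Calcein fluorescence read at Ex 494/Em 517 nm. Verapamil or CsA served as positive control.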

NIH3T3 [13] = assay: Inhibition of human P-gp-mediated multidrug-resistance in mouse NIH3T3 MDR cells assessed as potentiation of in paclitaxel-induced cytotoxic activity at 10 uM after 72 hrs by SRB assay; conditions: human P-gp expressed in mouse cells
A549 = assay: Antiproliferative activity against human A549 cells after 72 hrs by SRB assay; conditions: for IC50: Homo sapiens, A549, 72 h; for Activity: human, a549, 72 h; summary of the method: as §4
KBVIN [14] = assay: Inhibition of P-gp-mediated multidrug-resistance in human KBVIN cells assessed as […] of paclitaxel-induced cell survival rate at 10 uM after 72 hrs by SRB assay

| Compound | IC50 [11] [µM] | IC50 (KB) [µM] | IC50 (DU-145) [µM] | IC50 (A549) [µM] | inhibition (KBVIN [14]) | other results |
| --- | --- | --- | --- | --- | --- | --- |
| COc1ccc(CCN(C)CCCC(C#N)(c2ccc(OC)c(OC)c2)C(C)C)cc1OC (centres undefined) |  |  |  |  |  | fold change (FC) (KBVIN [1]): 109; Activity (KBVIN [2]): Active; Activity (KBVIN [3]): Active; fold change (FC) (KBVIN [4]): 9; fold change (FC) [5]: 1.2; fold change (FC) (KBVIN [6]): 31; Activity (KBVIN [7]): Active |
| COc1cc(C(=O)OCc2cc(OC)c3c(c2-c2c(COC(=O)c4cc(OC)c(OC)c(OC)c4)cc(OC)c4c2OCO4)OCO3)cc(OC)c1OC | > 100 | > 100 | > 100 | > 100 |  | fold change (FC) (KBVIN [1]): 566; inhibition (NIH3T3 [8]): Active; EC50 [9]: 1.87 µM; inhibition (KBVIN [10]): Dose-dependent effect; Activity (KBVIN [2]): Active; Activity (KBVIN [3]): Active; fold change (FC) (KBVIN [4]): 23; fold change (FC) [5]: 1.2; inhibition (INH) [12]: Dose-dependent effect; inhibition (NIH3T3 [13]): Active; fold change (FC) (KBVIN [6]): 222; Activity (KBVIN [7]): Active |
| COc1cc(CO)c(-c2c(CO)cc(OC)c3c2OCO3)c2c1OCO2 | > 100 | > 100 | > 100 | > 100 | inactive |  |
| COc1cc(COC(=O)c2ccc3ccccc3n2)c(-c2c(COC(=O)c3ccc4ccccc4n3)cc(OC)c3c2OCO3)c2c1OCO2 |  |  |  |  | Active | Activity [11]: Toxic; Activity (KB): Toxic; Activity (DU-145): Toxic; Activity (A549): Toxic |
| COc1c(Br)c(CO)c(-c2c(CO)c(Br)c(OC)c3c2OCO3)c2c1OCO2 | > 100 | > 100 | > 100 | > 100 | inactive |  |
| CCCC(=O)OCc1c(Br)c(OC)c2c(c1-c1c(COC(=O)CCC)c(Br)c(OC)c3c1OCO3)OCO2 |  |  |  |  | inactive | Activity [11]: Toxic; Activity (KB): Toxic; Activity (DU-145): Toxic; Activity (A549): Toxic |
| CCCCCCCCCCCC(=O)OCc1cc(OC)c2c(c1-c1c(COC(=O)CCCCCCCCCCC)cc(OC)c3c1OCO3)OCO2 | > 100 | > 100 | > 100 | > 100 | inactive |  |
| COc1cc(COC(=O)C(C)(C)C)c(-c2c(COC(=O)C(C)(C)C)cc(OC)c3c2OCO3)c2c1OCO2 | > 100 | > 100 | > 100 | > 100 |  | fold change (FC) (KBVIN [1]): 349; inhibition (NIH3T3 [8]): Active; EC50 [9]: 2.81 µM; inhibition (KBVIN [10]): Dose-dependent effect; Activity (KBVIN [2]): Active; Activity (KBVIN [3]): Active; fold change (FC) (KBVIN [4]): 46; fold change (FC) [5]: 1.2; inhibition (INH) [12]: Dose-dependent effect; inhibition (NIH3T3 [13]): Active; fold change (FC) (KBVIN [6]): 37; Activity (KBVIN [7]): Active |
| COC(=O)c1c(Br)c(OC)c2c(c1-c1c3c(c(OC)c(Br)c1C(=O)OC)OCO3)OCO2 | > 100 | > 100 | > 100 | > 100 | inactive |  |
| COc1cc(COC(C)=O)c(-c2c(COC(C)=O)cc(OC)c3c2OCO3)c2c1OCO2 | > 100 | > 100 | > 100 | > 100 | inactive |  |
| COc1cc(COC(=O)CCC(=O)O)c(-c2c(COC(=O)CCC(=O)O)cc(OC)c3c2OCO3)c2c1OCO2 | > 100 | > 100 | > 100 | > 100 | inactive |  |
| COc1c2c(c3c(c1Br)c(=O)oc(=O)c1c(Br)c(OC)c4c(c13)OCO4)OCO2 | > 100 | > 100 | > 100 | > 100 | inactive |  |

— ChEMBL document CHEMBL2086383, “Antitumor agents. 293. Nontoxic dimethyl-4,4'-dimethoxy-5,6,5',6'-dimethylenedioxybiphenyl-2,2'-dicarboxylate (DDB) analogues chemosensitize multidrug-resistant cancer cells to clinical anticancer drugs” (J Med Chem, 2012)
